This experiment deals with Tumor necrosis factor (Homo sapiens, UniProt P01375). Nature of the experiment: TNF-alpha production in PBMC by ELISA method. The procedure, abridged: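 Human PBMC were isolated from heparinized blood by ficoll-histopaque and plated at […] cells/mL in RPMI 1640 with 20% autologous plasma and glutamine. Compound at 2X concentration was added in equal volume, 60 min preincubation, then LPS 10 ug/mL final. Supernatant was taken at 18 h for sandwich ELISA (mouse capture, rabbit detection, poly-HRP). IC50 is the concentration inhibiting TNFa production by 50% of control.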
Sequence of Tumor necrosis factor (P01375 whole entry): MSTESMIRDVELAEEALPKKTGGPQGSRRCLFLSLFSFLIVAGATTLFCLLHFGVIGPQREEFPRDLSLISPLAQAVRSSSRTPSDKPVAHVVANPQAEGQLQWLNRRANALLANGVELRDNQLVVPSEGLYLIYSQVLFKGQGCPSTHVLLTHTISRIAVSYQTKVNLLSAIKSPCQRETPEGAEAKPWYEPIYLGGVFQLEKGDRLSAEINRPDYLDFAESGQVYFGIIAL

pIC50: −log10 of the molar value.

The compound `Cn1cnc2c1c(=O)n(CCCC(=O)O)c(=O)n2C` [4-(3,7-Dimethyl-2,6-dioxo-2,3,6,7-tetrahydro-purin-1-yl)-butyric acid] had a pIC50 below 3.70.

`CCCCOc1cc(C[C@@H]2CNC(=O)N2)ccc1OC` [4-(3-Butoxy-4-methoxy-benzyl)-imidazolidin-2-one] had a pIC50 of 4.30.

The compound `CCOC(=O)CCCn1c(=O)c2nc(-c3ccccc3)cnc2n(C)c1=O` [4-(1-Methyl-2,4-dioxo-6-phenyl-1,4-dihydro-2H-pteridin-3-yl)-butyric acid ethyl ester] had a pIC50 below 3.70.

`CCOC(=O)CCCn1c(=O)c2c(nc(Br)n2C)n(C)c1=O` [4-(8-Bromo-3,7-dimethyl-2,6-dioxo-2,3,6,7-tetrahydro-purin-1-yl)-butyric acid ethyl ester] had a pIC50 of 4.22.

For `CCCn1c(=O)n(CCCC(=O)OCC)c(=O)c2nccnc21` [4-(2,4-Dioxo-1-propyl-1,4-dihydro-2H-pteridin-3-yl)-butyric acid ethyl ester], the pIC50 was 5.30.

As to `CCOC(=O)CCCn1c(=O)c2nccnc2n(C)c1=O` [4-(1-Methyl-2,4-dioxo-1,4-dihydro-2H-pteridin-3-yl)-butyric acid ethyl ester], the pIC50 is 4.92.

As to `Cn1c(=O)n(CCCC(=O)O)c(=O)c2nccnc21` [4-(1-Methyl-2,4-dioxo-1,4-dihydro-2H-pteridin-3-yl)-butyric acid], the pIC50 was below 3.70.

For the compound `COC(=O)c1ccc(Cn2c(=O)c3c(ncn3C)n(C)c2=O)cc1` [4-(3,7-Dimethyl-2,6-dioxo-2,3,6,7-tetrahydro-purin-1-ylmethyl)-benzoic acid methyl ester], the pIC50 is below 3.70.

Consider `CCCCCn1c(=O)n(CCCC(=O)OCC)c(=O)c2nccnc21` [4-(2,4-Dioxo-1-pentyl-1,4-dihydro-2H-pteridin-3-yl)-butyric acid ethyl ester], for which the pIC50 was 4.80.

For the compound `CCOC(=O)Cn1c(=O)c2c(ncn2C)n(C)c1=O` [(3,7-Dimethyl-2,6-dioxo-2,3,6,7-tetrahydro-purin-1-yl)-acetic acid ethyl ester], the pIC50 is 3.70.

Compound `CCCn1c(=O)n(CCCC(=O)OCC)c(=O)c2c1ncn2C` [4-(7-Methyl-2,6-dioxo-3-propyl-2,3,6,7-tetrahydro-purin-1-yl)-butyric acid ethyl ester] showed a pIC50 of 5.30.

In turn, `CCOC(=O)CCCn1c(=O)c2c(ncn2C)n(C)c1=O` [4-(3,7-Dimethyl-2,6-dioxo-2,3,6,7-tetrahydro-purin-1-yl)-butyric acid ethyl ester] showed a pIC50 of 5.22.

On to `CCOC(=O)CCCn1c(=O)c2nccnc2n(Cc2ccccc2)c1=O` [4-(1-Benzyl-2,4-dioxo-1,4-dihydro-2H-pteridin-3-yl)-butyric acid ethyl ester], for which the pIC50 was 3.76.

Take `CCCn1c(=O)n(CCCC(=O)O)c(=O)c2nccnc21` [4-(2,4-Dioxo-1-propyl-1,4-dihydro-2H-pteridin-3-yl)-butyric acid]: the pIC50 is below 3.70.

For `CCCn1c(=O)n(CCCC(=O)OCC)c(=O)c2nsnc21` [4-(5,7-Dioxo-4-propyl-4,5-dihydro-7H-[1,2,5]thiadiazolo[3,4-d]pyrimidin-6-yl)-butyric acid ethyl ester], the pIC50 is 4.74.

`CCOC(=O)CCCn1c(=O)c2nsnc2n(C)c1=O` [4-(4-Methyl-5,7-dioxo-4,5-dihydro-7H-[1,2,5]thiadiazolo[3,4-d]pyrimidin-6-yl)-butyric acid ethyl ester] gave a pIC50 of 4.60.

For the compound `CCCCn1c(=O)n(CCCC(=O)OCC)c(=O)c2nccnc21` [4-(1-Butyl-2,4-dioxo-1,4-dihydro-2H-pteridin-3-yl)-butyric acid ethyl ester], the pIC50 is 4.82.

The compound `CCOC(=O)CCCn1c(=O)c2nc(CC)c(CC)nc2n(C)c1=O` [4-(6,7-Diethyl-1-methyl-2,4-dioxo-1,4-dihydro-2H-pteridin-3-yl)-butyric acid ethyl ester] gave a pIC50 of 3.89.

`CCOC(=O)CCn1c(=O)c2c(ncn2C)n(C)c1=O` [3-(3,7-Dimethyl-2,6-dioxo-2,3,6,7-tetrahydro-purin-1-yl)-propionic acid ethyl ester]: the pIC50 was 5.00.

The compound `CC(=O)CCCCn1c(=O)c2c(ncn2C)n(C)c1=O` [1-(5-Oxohexyl)theobromine (pentoxifylline)] showed a pIC50 of 4.07.

Compound `CCOC(=O)CCCn1c(=O)c2ccccc2n(C)c1=O` [4-(1-Methyl-2,4-dioxo-1,4-dihydro-2H-quinazolin-3-yl)-butyric acid ethyl ester] gave a pIC50 of 4.26.

`CCOC(=O)CCCn1c(=O)c2c([nH]c(=S)n2C)n(C)c1=O` [4-(8-Mercapto-3,7-dimethyl-2,6-dioxo-2,3,6,7-tetrahydro-purin-1-yl)-butyric acid ethyl ester] had a pIC50 of 4.00.

For `Cn1c(=O)n(CCCC(=O)O)c(=O)c2ccccc21` [4-(1-Methyl-2,4-dioxo-1,4-dihydro-2H-quinazolin-3-yl)-butyric acid], the pIC50 was below 3.70.

As for `COc1ccc([C@@H]2CNC(=O)C2)cc1OC1CCCC1` (racemic) [Adeo], the pIC50 is 4.92.

The compound `CCOC(=O)CCCCn1c(=O)c2c(ncn2C)n(C)c1=O` [5-(3,7-Dimethyl-2,6-dioxo-2,3,6,7-tetrahydro-purin-1-yl)-pentanoic acid ethyl ester] showed a pIC50 of 4.96.

Compound `CCOC(=O)CCCn1c(=O)c2nccnc2n(CC(C)C)c1=O` [4-(1-Isobutyl-2,4-dioxo-1,4-dihydro-2H-pteridin-3-yl)-butyric acid ethyl ester] showed a pIC50 of 4.70.

With `COC(=O)/C=C\Cn1c(=O)c2nccnc2n(C)c1=O` [(Z)-4-(1-Methyl-2,4-dioxo-1,4-dihydro-2H-pteridin-3-yl)-but-2-enoic acid methyl ester], the pIC50 is 4.60.

With `Cn1c(=O)[nH]c(=O)c2[nH]c(=S)[nH]c21` [8-Mercapto-3-methyl-3,7-dihydro-purine-2,6-dione], the pIC50 is below 3.70.

In the case of `CCCCCCCn1c(=O)c2nsnc2n(C)c1=O` [6-Heptyl-4-methyl-4H-[1,2,5]thiadiazolo[3,4-d]pyrimidine-5,7-dione], the pIC50 is 4.12.

With `COC(=O)c1ccc(Cn2c(=O)c3c(nc(Br)n3C)n(C)c2=O)cc1` [4-(8-Bromo-3,7-dimethyl-2,6-dioxo-2,3,6,7-tetrahydro-purin-1-ylmethyl)-benzoic acid methyl ester], the pIC50 was below 3.70.

On to `CCOC(=O)c1ccc(Cn2c(=O)c3c([nH]c(=S)n3C)n(C)c2=O)cc1` [4-(8-Mercapto-3,7-dimethyl-2,6-dioxo-2,3,6,7-tetrahydro-purin-1-ylmethyl)-benzoic acid ethyl ester], for which the pIC50 was below 3.70.

Take `CCOC(=O)CCCn1c(=O)c2nccnc2n(C2CCOC2)c1=O` (stereo not drawn) [4-[2,4-Dioxo-1-(tetrahydro-furan-3-yl)-1,4-dihydro-2H-pteridin-3-yl]-butyric acid ethyl ester]: the pIC50 was 4.72.

Compound `Cn1c(=O)n(CCCC(=O)O)c(=O)c2nsnc21` [4-(4-Methyl-5,7-dioxo-4,5-dihydro-7H-[1,2,5]thiadiazolo[3,4-d]pyrimidin-6-yl)-butyric acid] gave a pIC50 below 3.70.

The record behind these values is BindingDB's records for doi:10.1021/jm940845j (University of California, 1996).
